Experiments:
[1] = molecular target: T1, Plasminogen (Homo sapiens, UniProt P00747); assay: Inhibition of plasmin at 100 uM
[2] = molecular target: T2, Coagulation factor X (Homo sapiens, UniProt P00742); assay: In vitro inhibition of coagulation factor Xa.
In short: (§1)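 Enzyme was preincubated 1 h at room temperature with inhibitor across 14 concentrations (1 nM–100 μM final). A405 was read kinetically over 10 min at 37 °C. Percent inhibition came from the linear progress-curve slopes, typically in duplicate.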

[3] = molecular target: T3, Prothrombin (Homo sapiens, UniProt P00734); assay: Inhibition of thrombin at 100 uM
[4] = molecular target: T4, Serine protease 1 (Homo sapiens, UniProt P07477); assay: In vitro inhibitory activity against trypsin at 100 uM
[5] = molecular target: T1, Plasminogen; assay: Compound was tested for in vitro inhibitory activity against plasmin at 100 uM
[6] = molecular target: T4, Serine protease 1; assay: In vitro inhibitory activity against trypsin; in short: as §1
[7] = molecular target: T3, Prothrombin; assay: Inhibition of thrombin; in short: as §1
[8] = molecular target: T1, Plasminogen; assay: Compound was tested for in vitro inhibitory activity against plasmin; in short: as §1
[9] = molecular target: T3, Prothrombin; assay: Compound was tested for in vitro inhibitory activity against thrombin at 100 uM
[10] = molecular target: T2, Coagulation factor X; assay: Compound was tested for in vitro inhibitory activity against Coagulation factor X at 100 uM
[11] = molecular target: T2, Coagulation factor X; assay: Compound was tested for in vitro inhibitory activity against Prothrombinase
[12] = species: Homo sapiens; assay: In Vitro evaluation for the concentration for 2 fold prolongation of Prothrombin Time (PT) assay in human
[13] = species: Oryctolagus cuniculus; assay: In Vitro evaluation for the concentration for 2 fold prolongation of Prothrombin Time (PT) assay in rabbit; type: functional
In short: (§2)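 Clotting assays (PT or aPTT) used pooled plasma from the named species with added inhibitor. The value is the concentration giving a 2-fold prolongation of clotting time. Determinations were done in duplicate.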

[14] = test system: Canis familiaris; assay: effect on the time to occlusion(TO) in the dog electrolytic injury model at the 5 ug/kg/min to the artery; type: functional, Canis lupus familiaris
In short: (§3)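 Anesthetized dogs received electrolytic injury to the endothelium as the thrombotic stimulus in the femoral artery and a vein. Agent was infused continuously at 0 (control), 1.25, 2.5, 5 or 10 μg/kg/min. Time to occlusion was recorded up to a maximum of 240 min. n = 12 control, 4 at 1.25, and 5 at each other dose; mean ± SEM.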

[15] = test system: Canis familiaris; assay: effect on the time to occlusion(TO) in the dog electrolytic injury model at the 2.5 ug/kg/min to the artery; type: functional, Canis lupus familiaris; in short: as §3
[16] = test system: Canis familiaris; assay: effect on the time to occlusion(TO) in the dog electrolytic injury model at the 2.5 ug/kg/min to the vein; type: functional, Canis lupus familiaris; in short: as §3
[17] = test system: Canis familiaris; assay: effect on the time to occlusion(TO) in the dog electrolytic injury model at the 10 ug/kg/min to the vein; type: functional, Canis lupus familiaris; in short: as §3
[18] = test system: Canis familiaris; assay: effect on the time to occlusion(TO) in the dog electrolytic injury model at the 5 ug/kg/min to the vein; type: functional, Canis lupus familiaris; in short: as §3
[19] = species: Homo sapiens; assay: In Vitro evaluation for the concentration for 2 fold prolongation of Prolonged activated partial thromboplastin Time (aPTT) assay in human; type: functional; in short: as §2
[20] = test system: Canis familiaris; assay: effect on the time to occlusion(TO) in the dog electrolytic injury model at the 0 ug/kg/min to the artery; type: functional, Canis lupus familiaris; in short: as §3
[21] = species: Canis lupus familiaris; assay: In Vitro evaluation for the concentration for 2 fold prolongation of Prolonged activated partial thromboplastin Time (aPTT) assay in dog
[22] = species: Canis lupus familiaris; assay: In Vitro evaluation for the concentration for 2 fold prolongation of Prothrombin Time (PT) assay in dog
[23] = test system: Oryctolagus cuniculus; assay: effect on the time to occlusion in the rabbit Veno-venous Shunt model by administering through intravenous (IV) bolus (90 ug/kg) + infusion (3 ug/kg/min); type: functional
In short: (§4)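 Rabbit veno-venous shunt containing cotton threads. Test agent was given as an iv bolus plus continuous infusion at the stated dose. The endpoint was time to occlusion of the shunt vessel, observed over a 2-h window. Incidence of occlusion per group was recorded. n = 5 per dose group, mean ± SE.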

[24] = molecular target: T5, Coagulation factor VII (Homo sapiens) (UniProt P08709); assay: Compound was tested for in vitro inhibitory activity against coagulation factor VII at 100 uM
T5 sequence (whole entry): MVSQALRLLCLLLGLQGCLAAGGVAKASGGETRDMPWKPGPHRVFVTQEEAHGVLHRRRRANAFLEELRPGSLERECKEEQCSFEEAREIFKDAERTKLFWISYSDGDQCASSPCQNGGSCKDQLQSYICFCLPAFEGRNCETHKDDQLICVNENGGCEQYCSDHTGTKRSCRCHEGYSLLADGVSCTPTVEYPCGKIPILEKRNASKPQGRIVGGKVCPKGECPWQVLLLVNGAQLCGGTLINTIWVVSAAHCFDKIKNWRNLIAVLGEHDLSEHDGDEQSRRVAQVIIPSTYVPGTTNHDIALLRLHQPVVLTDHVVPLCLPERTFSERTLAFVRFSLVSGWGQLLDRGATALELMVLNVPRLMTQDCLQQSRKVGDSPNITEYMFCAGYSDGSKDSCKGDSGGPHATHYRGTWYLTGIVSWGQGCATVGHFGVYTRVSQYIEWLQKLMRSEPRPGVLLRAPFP

[25] = test system: Canis familiaris; assay: effect on the time to occlusion(TO) in the dog electrolytic injury model at the 10 ug/kg/min to the artery; type: functional, Canis lupus familiaris; in short: as §3
[26] = molecular target: Vitamin K-dependent protein C (Homo sapiens, UniProt P04070); assay: Compound was tested for in vitro inhibitory activity against activated protein C
[27] = test system: Oryctolagus cuniculus; assay: effect on the time to occlusion in the rabbit Veno-venous Shunt model by administering through intravenous (IV) bolus (30 ug/kg) + infusion (1 ug/kg/min); type: functional; in short: as §4
[28] = test system: Oryctolagus cuniculus; assay: effect on the time to occlusion in the rabbit Veno-venous Shunt model by administering through intravenous (IV) bolus (60 ug/kg) + infusion (2 ug/kg/min); type: functional; in short: as §4
[29] = test system: Canis familiaris; assay: effect on the time to occlusion(TO) in the dog electrolytic injury model at the 1.25 ug/kg/min to the artery; type: functional, Canis lupus familiaris; in short: as §3
[30] = species: Oryctolagus cuniculus; assay: In Vitro evaluation for the concentration for 2 fold prolongation of Prolonged activated partial thromboplastin Time (aPTT) assay in rabbit; type: functional; in short: as §2
[31] = Compound was tested for in vitro inhibitory activity against Chymotrypsinogen at 100 uM
[32] = test system: Canis familiaris; assay: effect on the time to occlusion(TO) in the dog electrolytic injury model at the 1.25 ug/kg/min to the vein; type: functional, Canis lupus familiaris; in short: as §3
[33] = test system: Canis familiaris; assay: effect on the time to occlusion(TO) in the dog electrolytic injury model at the 0 ug/kg/min to the vein; type: functional, Canis lupus familiaris; in short: as §3

T2 sequence (P00742 41-179 limits assumed): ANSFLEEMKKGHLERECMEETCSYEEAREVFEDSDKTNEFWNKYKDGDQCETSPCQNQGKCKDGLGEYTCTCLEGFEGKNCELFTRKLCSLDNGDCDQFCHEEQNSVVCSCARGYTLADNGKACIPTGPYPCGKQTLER
T2 sequence (P00742 235-488 limits assumed): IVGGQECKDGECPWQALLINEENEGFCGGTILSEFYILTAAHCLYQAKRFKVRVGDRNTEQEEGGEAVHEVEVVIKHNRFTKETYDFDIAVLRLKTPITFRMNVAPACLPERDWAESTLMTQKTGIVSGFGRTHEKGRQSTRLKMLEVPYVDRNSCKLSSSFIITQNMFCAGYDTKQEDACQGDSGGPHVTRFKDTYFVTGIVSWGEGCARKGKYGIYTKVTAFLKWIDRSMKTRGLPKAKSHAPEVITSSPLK
T4 sequence (P07477 whole entry): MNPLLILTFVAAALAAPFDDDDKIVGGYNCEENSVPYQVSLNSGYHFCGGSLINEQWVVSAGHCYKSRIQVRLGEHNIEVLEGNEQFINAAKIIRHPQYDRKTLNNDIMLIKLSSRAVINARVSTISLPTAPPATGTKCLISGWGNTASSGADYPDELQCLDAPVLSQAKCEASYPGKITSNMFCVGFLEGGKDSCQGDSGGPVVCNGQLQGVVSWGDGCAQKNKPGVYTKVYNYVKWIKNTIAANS
T1 sequence (P00747 97-580 limits assumed): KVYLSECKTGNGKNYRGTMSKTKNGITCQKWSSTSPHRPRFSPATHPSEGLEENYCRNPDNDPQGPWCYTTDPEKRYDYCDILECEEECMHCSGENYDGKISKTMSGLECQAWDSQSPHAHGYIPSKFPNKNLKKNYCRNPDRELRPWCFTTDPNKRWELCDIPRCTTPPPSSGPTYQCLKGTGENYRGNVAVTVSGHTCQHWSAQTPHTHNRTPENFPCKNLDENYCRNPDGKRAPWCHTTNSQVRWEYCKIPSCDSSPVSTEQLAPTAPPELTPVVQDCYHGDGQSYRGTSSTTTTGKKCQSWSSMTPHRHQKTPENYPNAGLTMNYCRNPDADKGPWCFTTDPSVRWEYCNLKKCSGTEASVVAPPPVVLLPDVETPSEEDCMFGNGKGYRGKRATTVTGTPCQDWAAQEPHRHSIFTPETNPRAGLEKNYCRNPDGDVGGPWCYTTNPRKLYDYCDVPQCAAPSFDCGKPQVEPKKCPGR
T1 sequence (P00747 581-810 limits assumed): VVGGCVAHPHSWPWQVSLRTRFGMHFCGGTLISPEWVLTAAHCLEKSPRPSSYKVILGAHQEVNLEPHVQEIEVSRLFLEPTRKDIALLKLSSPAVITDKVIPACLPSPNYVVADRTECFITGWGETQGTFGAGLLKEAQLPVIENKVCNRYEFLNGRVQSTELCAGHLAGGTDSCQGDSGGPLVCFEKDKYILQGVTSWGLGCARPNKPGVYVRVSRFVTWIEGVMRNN
Vitamin K-dependent protein C, sequence (P04070 43-197 limits assumed): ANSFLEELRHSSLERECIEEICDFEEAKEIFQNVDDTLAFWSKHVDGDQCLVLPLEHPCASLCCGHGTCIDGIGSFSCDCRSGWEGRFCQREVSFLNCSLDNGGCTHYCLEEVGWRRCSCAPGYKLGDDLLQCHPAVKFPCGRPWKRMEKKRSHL
Vitamin K-dependent protein C, sequence (P04070 212-461 limits assumed): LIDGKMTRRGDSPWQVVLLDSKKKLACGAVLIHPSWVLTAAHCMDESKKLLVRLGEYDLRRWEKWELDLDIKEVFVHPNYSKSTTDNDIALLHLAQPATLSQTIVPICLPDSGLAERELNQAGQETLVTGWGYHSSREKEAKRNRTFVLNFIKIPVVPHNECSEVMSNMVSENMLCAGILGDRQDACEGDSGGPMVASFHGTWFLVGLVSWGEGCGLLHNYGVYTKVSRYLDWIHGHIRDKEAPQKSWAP

Cc1ccc(C2Oc3ccccc3N(CCCCCN3C(C)CCCC3C)C2=O)cc1 (stereo not given)
inhibition [1]: 13%
IC50 [2]: 28 µM
inhibition [3]: 33%
inhibition [4]: 18%

CC1CCCC(C)N1CCCCCN1C(=O)C(c2cccc(C(=N)S)c2)Oc2ccccc21 (stereo not given)
inhibition [1]: 29%
inhibition [3]: 20%
inhibition [4]: 5.2%

N=C(N)c1cccc(C2Oc3ccccc3N(CCCCCN3CCOCC3)C2=O)c1 (stereo not given)
IC50 [2]: 0.24 µM
inhibition [5]: 70%
IC50 [6]: 1100 nM
IC50 [7]: 2200 nM

N=C(N)c1cccc(C2Oc3ccccc3N(CCCCCN3CCCCC3)C2=O)c1 (stereo not given)
IC50 [2]: 0.053 µM
IC50 [6]: 990 nM
IC50 [7]: 3400 nM
IC50 [8]: 21 µM

CC1CCCC(C)N1CCCCCN1C(=O)C(c2ccc(C(=N)NO)cc2)Oc2ccccc21 (stereo not given)
inhibition [1]: 10%
IC50 [2]: 66 µM
inhibition [3]: 18%
inhibition [4]: 8%

CC1CCCC(C)N1CCCCCN1C(=O)C(c2ccc(Cl)c(Cl)c2)Oc2ccccc21 (stereo not given)
inhibition [1]: 25%
IC50 [2]: 26 µM
inhibition [3]: 47%
inhibition [4]: 14%

CCCCCCN(CCCCCC)CCCCCN1C(=O)C(c2cccc(C(=N)N)c2)Oc2ccccc21 (stereo not given)
IC50 [2]: 1.6 µM
IC50 [6]: 2500 nM
IC50 [7]: 1900 nM
IC50 [8]: 2.2 µM

CC(C)N(CCCCCN1C(=O)C(c2cccc(C(=N)N)c2)Oc2ccccc21)C(C)C (stereo not given)
IC50 [2]: 0.12 µM
inhibition [5]: 72%
IC50 [6]: 1200 nM
IC50 [7]: 1200 nM

C/N=C(/N)c1cccc(C2Oc3ccccc3N(CCCCCN3C(C)CCCC3C)C2=O)c1 (stereo not given)
inhibition [5]: 32%
inhibition [3]: 68%
inhibition [4]: 32%

CC1CCCC(C)N1CCCCCN1C(=O)C(c2cccc(C(=N)NO)c2)Oc2ccccc21 (stereo not given)
inhibition [1]: 11%
IC50 [2]: 5.6 µM
inhibition [3]: 19%
inhibition [4]: 21%

CC1CCCC(C)N1CCCCCN1C(=O)C(c2ccc(C(=N)N)cc2)Oc2ccccc21 (stereo not given)
inhibition [1]: 80%
IC50 [2]: 7.9 µM
IC50 [6]: 13000 nM
IC50 [7]: 1700 nM

CC1CCCC(C)N1CCCCN1C(=O)C(c2cccc(C(=N)N)c2)Oc2ccccc21 (stereo not given)
IC50 [2]: 0.012 µM
IC50 [6]: 300 nM
IC50 [7]: 1100 nM
IC50 [8]: 38 µM

N=C(N)c1cccc(C2Oc3ccccc3N(CCCCCN)C2=O)c1 (stereo not given)
IC50 [2]: 6.3 µM
inhibition [5]: 64%
inhibition [3]: 60%
IC50 [6]: 4300 nM

CC1CCCC(C)N1CCCCCN1C(=O)C(c2ccc(Cl)cc2)Oc2ccccc21 (stereo not given)
inhibition [1]: 30%
IC50 [2]: 23 µM
inhibition [3]: 38%
inhibition [4]: 46%

CC1CCCC(C)N1CCCCCN1C(=O)C(c2cccc(CN)c2)Oc2ccccc21 (stereo not given)
IC50 [2]: 0.84 µM
inhibition [9]: 64%
IC50 [6]: 7800 nM
IC50 [8]: 25 µM

CC1CCCC(C)N1CCCCCN1C(=O)C(c2cccc(C(=N)NN3CCOCC3)c2)Oc2ccccc21 (stereo not given)
inhibition [5]: 0%
inhibition [3]: 15%
inhibition [4]: 58%

CC1CCCC(C)N1CCCCCN1C(=O)C(c2cccc(C(N)=NN3CCOCC3)c2)Oc2ccccc21 (stereo not given)
IC50 [2]: 1.5 µM

COc1ccc(C2Oc3ccccc3N(CCCCCN3C(C)CCCC3C)C2=O)cc1OC (stereo not given)
inhibition [1]: 0%
inhibition [10]: 31%
inhibition [3]: 0%
inhibition [4]: 0%

COc1cc(C2Oc3ccccc3N(CCCCCN3C(C)CCCC3C)C2=O)cc(OC)c1OC (stereo not given)
inhibition [1]: 20%
inhibition [10]: 30%
inhibition [3]: 30%
inhibition [4]: 12%

CNC(=N)c1cccc(C2Oc3ccccc3N(CCCCCN3C(C)CCCC3C)C2=O)c1 (stereo not given)
IC50 [2]: 2.8 µM

CC1CCCC(C)N1CCCCCCN1C(=O)C(c2cccc(C(=N)N)c2)Oc2ccccc21 (stereo not given)
IC50 [2]: 0.068 µM
IC50 [6]: 2100 nM
IC50 [7]: 5600 nM
IC50 [8]: 12 µM

CC1CCCC(C)N1CCCCCN1C(=O)C(c2cccc(C(=N)N)c2)Oc2ccccc21 (stereo not given)
IC50 [11]: 4 nM
IC50 [2]: 0.003 µM
Concentration [12]: 0.17 µM
Concentration [13]: 0.33 µM
TO [14]: 240 min
TO [15]: 167 min
TO [16]: 144 min
TO [17]: 240 min
TO [18]: 220 min
Concentration [19]: 0.34 µM
TO [20]: 87 min
Concentration [21]: 0.19 µM
Concentration [22]: 0.57 µM
TO [23]: 98 min
inhibition [24]: 32%
TO [25]: 240 min
IC50 [26]: 23 µM
TO [27]: 27 min
TO [28]: 37 min
TO [29]: 148 min
Concentration [30]: 0.15 µM
inhibition [31]: 24%
TO [32]: 125 min
TO [33]: 120 min
IC50 [8]: 8.4 µM

CC1CCC(C)N1CCCCCN1C(=O)C(c2cccc(C(=N)N)c2)Oc2ccccc21 (stereo not given)
IC50 [2]: 0.048 µM
inhibition [5]: 85%
IC50 [6]: 760 nM
IC50 [7]: 910 nM

COc1ccc(C2Oc3ccccc3N(CCCCCN3C(C)CCCC3C)C2=O)cc1 (stereo not given)
inhibition [1]: 19%
IC50 [2]: 4.9 µM
inhibition [3]: 29%
inhibition [4]: 2.3%

CC1CCCC(C)N1CCCCCN1C(=O)C(c2ccc(C(=N)S)cc2)Oc2ccccc21 (stereo not given)
inhibition [1]: 44%
IC50 [2]: 34 µM
inhibition [3]: 32%
inhibition [4]: 7.8%

CC1CCCC(C)N1CCCCCN1C(=O)C(c2ccccc2Cl)Oc2ccccc21 (stereo not given)
inhibition [1]: 23%
IC50 [2]: 16 µM
IC50 [6]: 39000 nM
IC50 [7]: 65000 nM

CC1CCCC(C)N1CCCCCN1C(=O)C(c2ccccc2)Oc2ccccc21 (stereo not given)
IC50 [2]: 27 µM
inhibition [5]: 26%
inhibition [3]: 19%
inhibition [4]: 2.8%
